Data set [1] can be described thus: In vitro inhibition of [3H]GABA uptake in rat synaptosomes. In kind it is functional, subcellular, Brain. An outline of the steps: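 Rat forebrain homogenized in ice-cold 0.32 M sucrose, spun 10 min at 600g at 4 °C, and the pellet resuspended in pH 7.4 Na/K/Ca/Mg phosphate-glucose buffer. Synaptosomes (0.1 mg protein) preincubated with test substance 8 min at 30 °C. [3H]GABA (final 0.9 nM) plus unlabeled GABA (final 0.9 nM) then added for a further 8 min, followed by filtration. Uptake in the presence of 500 μM nipecotic acid subtracted. IC50 is the mean of 3–7 determinations ± SE.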

The subject of data set [2] is Mus musculus. Nature of the data set: In vivo anticonvulsant effect of DMCM-induced clonic seizures in mice at 15 mg/kg intraperitoneal dose expressed as effective dose. In kind it is functional. The following applies: ip. An outline of the steps:
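Mice; test compound given ip. Clonic seizures induced with DMCM at 15 mg/kg ip. Inhibition of clonic seizures scored by observation, and ED50 expressed in mg/kg.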

The species entered for data set [3] is Mus musculus. In words: Anticonvulsant effect of DMCM-induced seizures in mice expressed as effective dose.
Data set [4] in a line: Lipophilicity measured as partition between octanol and pH 7.4 buffer. In kind it is physicochemical. The following applies: octanol/pH 7.4 buffer.

This passage reports IC50, ED50 and logD results from ChEMBL document CHEMBL1126711, “The synthesis of novel GABA uptake inhibitors. 1. Elucidation of the structure-activity studies leading to the choice of (R)-1-[4,4-bis(3-methyl-2-thienyl)-3-butenyl]-3-piperidinecarboxylic acid (tiagabine) as an anticonvulsant drug candidate” (J Med Chem, 1993).

Some results are limits rather than exact numbers.

One may read the IC50 as the point on the concentration scale where inhibition reaches its midpoint. As a reminder, the ED50 is the dose that gives a 50% effect, or the effect in half of the subjects. Consider `Cl.Cn1cccc1/C(=C\CCN1CCC=C(C(=O)O)C1)c1ccccc1`, for which, in data set [1], it took 130 nM to reach half-maximal inhibition (IC50). In data set [2], the ED50 stood at 1.8 mg/kg. Take `Cc1ccsc1/C(=C\CCN1CCC[C@@H](C(=O)O)C1)c1cccs1`: in data set [1], half-maximal inhibition (IC50) was put at 690 nM.

Take `Cc1ccsc1C(=CCCN1CCCC(C(=O)O)C1)c1sccc1C.Cl` (configuration not stated): in data set [1], the IC50 came to 87 nM. The compound further returned an ED50 in data set [2] of 2.6 mg/kg. In turn, `Cc1ccccc1C(=CCCN1CCC[C@H](C(=O)O)C1)c1ccccc1C.Cl` showed a 50% effective dose (ED50) in data set [2] of 1.3 mg/kg. The same measure, in the same setting: to `Cc1ccccc1/C(=C/CCN1CCC[C@H](C(=O)O)C1)c1sccc1C.Cl` belongs 1.2 mg/kg. With `Cc1ccsc1/C(=C\CCN1CCC[C@H](C(=O)O)C1)c1c(C)cccc1C`, 247 nM corresponded to half-maximal inhibition in data set [1] (IC50).

Compound `Cc1ccsc1/C(=C\CCN1CCC[C@H](C(=O)O)C1)c1cccs1.Cl` registered an IC50 in data set [1] of 60 nM. In addition, it took a dose of 2.5 mg/kg to reach the 50% effect level in data set [2] (ED50). For `Cc1ccc(/C(=C/CCN2CCC[C@H](C(=O)O)C2)c2sccc2C)c(C)c1`, in data set [1], the IC50 was found to be 264 nM. This lies in the sub-micromolar range. On the same count and under the same terms, to `O=C(O)C1CCCN(CCOC(c2ccccc2)c2ccccc2)C1` (configuration not stated) belongs 1370 nM. As to `Cc1ccccc1/C(=C/CCN1CCC=C(C(=O)O)C1)c1sccc1C.Cl`, the half-maximal inhibitory concentration (IC50) in data set [1] stood at 130 nM. Besides, it took a dose of 1.9 mg/kg to reach the 50% effect level in data set [2] (ED50). The like results for `Cc1ccsc1C(=CCCN1CCC=C(C(=O)O)C1)c1sccc1C.Cl` were, in that order, 138 nM and 1.8 mg/kg.

Take `COc1ccc(C(OCCN2CCCC(C(=O)O)C2)c2ccc(OC)cc2)cc1` (configuration not stated): the IC50 in data set [1] was over 3000 nM.

`Cl.O=C(O)C1CCCN(CCC=C(c2ccccc2)c2ccccc2)C1` (configuration not stated) yielded an IC50 in data set [1] of 330 nM. The same compound returned an ED50 in data set [2] of 3.1 mg/kg. Take `Cc1ccsc1/C(=C\CCN1CCCC(C(=O)O)C1)c1ccccc1` (configuration not stated): the IC50 in data set [1] was determined as 290 nM. `Cc1ccsc1/C(=C\CCN1CCC=C(C(=O)O)C1)c1cccs1.Cl`: the IC50 in data set [1] was found to be 112 nM. In addition, the ED50 in data set [2] turned out to be 2.1 mg/kg. In data set [1], `O=C(O)[C@H]1CCCN(CCC=C2c3ccccc3-c3ccccc32)C1` registered an IC50 of 1920 nM. On the same count and under the same terms, to `Cc1cc(Cl)ccc1/C(=C/CCN1CCC=C(C(=O)O)C1)c1sccc1C` belongs 300 nM; to `Cc1ccccc1C(OCCN1CCCC(C(=O)O)C1)c1ccccc1C` (configuration not stated), 388 nM. The same measure, in the same setting: to `O=C(O)C1=CCCN(CC/C=C(/c2ccccc2)c2cccs2)C1` belongs 265 nM; to `Cc1ccsc1/C(=C\CCN1CCC=C(C(=O)O)C1)c1ccc(Cl)cc1Cl`, 320 nM; to `Cc1ccsc1/C(=C\CCN1CCC=C(C(=O)O)C1)c1cc(Cl)cc(Cl)c1`, 1860 nM. Regarding `Cc1ccsc1/C(=C\CCN1CCC=C(C(=O)O)C1)c1ccc(Cl)cc1`, in data set [1], the IC50 was 848 nM. This IC50 lies about 2.2-fold lower than the previous one. On the same count and under the same terms, to `O=C(O)C1CCCN(CCC=C(c2cccs2)c2cccs2)C1` (configuration not stated) belongs 256 nM. In turn, `Cl.O=C(O)C1=CCCN(CCC=C(c2ccccc2)c2ccccc2)C1` came in with an IC50 in data set [1] of 341 nM. In addition, the ED50 in data set [2] turned out to be 3.6 mg/kg. Consider `Cc1ccsc1C(=CCCN1CCC[C@H](C(=O)O)C1)c1sccc1C`, for which, in data set [1], it took 218 nM to reach half-maximal inhibition (IC50). In other words, the sub-micromolar range. As for `CN1C(=O)CN=C(c2ccccc2)c2cc(Cl)ccc21` [DIAZEPAM], in data set [3], the ED50 was determined as 2.5 mg/kg.

The term logD denotes lipophilicity at a set pH, counting ionised and neutral species. A lower logD goes with a more hydrophilic compound. In data set [4], `Cc1ccsc1C(=CCCN1CCC[C@@H](C(=O)O)C1)c1sccc1C.Cl` [TIAGABINE HYDROCHLORIDE] had a logD of 1.59. Further, the midpoint of inhibition in data set [1], the IC50, lay at 67 nM. Besides, in data set [2], the 50% effect level (ED50) was put at a dose of 1.2 mg/kg.
